Test results: the RNAGym collection of RNA variant scans (doi:10.1126/science.aae0568)
This sample holds only a part of the variants without activity.

B1: tRNA (parent)
chain: GUUCCGUUGGCGUAAUGGUAACGCGUCUCCCUCCUAAGGAGAAGACUGCGGGUUCGAGUCCCGUACGGAACG

Variants of: B1
Test: yeast fitness relative to wild type (ratio to wild type); higher = fitter; tRNA-Arg(CCU), competitive growth, 37 C, YPD
How it was run: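 The tRNA-Arg(CCU) gene variants were made by chemical synthesis with a 3% per-site mutation rate at 69 sites and inserted at the native genomic locus of Saccharomyces cerevisiae. After pooling, the strains were competed in YPD at 37°C for 24 hours in six parallel replicates. Gene amplicons from the start population and each end population were read by 100-nucleotide paired-end sequencing, and Darwinian fitness relative to wild type was taken from genotype frequency changes. Genotypes needed ≥ 100 starting reads, and estimates < 0.5 were set to 0.5.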

Variant | yeast fitness
U59A A70C | 0.741
G58C G67C | 1.17
G58C G67A | 0.807
C62U C66U | 1.06
G52A G68A | 0.678
G51A G58A | 0.967
A65G C66A | 0.716
A65G C66U | 0.993
U53G G56C G67C | 0.605
U59C A70G | 1.01
G58C C61A A69U | 0.55
G56A G67U | 0.99
C55G A69G | 0.627
C55G A69U | 0.636
C55A U64C | 0.623
A57G A69G A70G | 0.704
A57G A70G | 0.889
G56A A57C | 0.699
G56A A57G | 0.905
A65C A70C | 1.03
A57C | 0.62
A57U | 0.731
A57G | 0.998
A57G U64C A65C | 0.506
G52C A57C G63C U64C | ≤ 0.5

Variant | yeast fitness
C61U A69C | 0.882
C60A A69G | 0.56
U53A G56C | ≤ 0.5
G52C G63A A65G | ≤ 0.5
G50C G56C | 0.614
U54G A65C | 0.606
C66A G68A | 0.695
G50A C61A | 0.744
G51A G58A A65U | 0.713
A57U G68C | 0.652
C55A A57C C66U | ≤ 0.5
C55U G58A | 0.642
A57C A65C A70C | 0.571
C62G A65U | 0.75
C49U G58A A65G | 1
G56C C61U | 0.747
C55G C61U | 0.743
C49G G56A G63A | 0.584
U59A G63A | 0.872
C49U A65G G67A A69U | ≤ 0.5
G50C A69C | 0.67
G50C A69U | 0.833
G51C U54A | ≤ 0.5
G50A G63A | 0.943
G58A C66U G67U | 0.543

Variant | yeast fitness
U54C C66U A69U | 0.62
G52A C60A A69G | ≤ 0.5
G52A A57C A69U | 0.565
G63A C66A | 0.72
C61A G67C | 0.664
G67C G68U | 0.676
C62U G63C U64C | 0.789
G63A G67A | 0.693
C49G G68U | 0.808
U59G G63C | 0.639
C49G G63C A69U | 0.651
U53A G58A G68U | ≤ 0.5
G63A C66G A69G | ≤ 0.5
G58A G68C | 1.01
A57U A70U | 0.69
A65U C66U | 0.818
U53C C66U | 0.814
C49U C55G | 0.885
G56A G68C | 0.838
U54A C61G A65U | ≤ 0.5
C49U A69U | 1.01
A57C C61G A69C | ≤ 0.5
G56U A69C | 0.717
G52C U59G | 0.538
G52C U59A | 0.598

Variant | yeast fitness
G56C A69C A70U | 0.605
C55U A65U | 0.794
C55U G67C | 0.677
G52C A57U C60U C62U | ≤ 0.5
U59A C60U | 0.74
G52A G56U | 0.554
C55U A57U | 0.634
A57C C60U A69C | ≤ 0.5
U59C | 1
U59A | 0.973
U59G | 1.01
G63A A69G | 0.878
G63A A69C | 0.941
U53G U59C C66U | ≤ 0.5
C55G C60A | 0.536
G52C A57U C62U C66G | ≤ 0.5
C60G C66G A70C | ≤ 0.5
C49G G51A | 0.637
G56A G58A G67C | 0.679
G50A G51C C60G | ≤ 0.5
C62U A70G | 0.997
A57U C62A | 0.629
C55U A69C | 0.762
G52A A57C A65C | 0.647
C49U A57U G58C | ≤ 0.5

Variant | yeast fitness
G50C C55A | 0.619
G52A C55G A57U | ≤ 0.5
C55A A70U | 0.658
G50A G51A | 0.645
G67U A69U | 0.887
G52C G56A | 0.689
U53A G67A | 0.686
A57U A65G | 0.753
G51A C60G | 0.596
G51A C60A | 0.599
G67U G68C | 0.773
G50C G51C | 0.522
U54C A70U | 0.869
U53A A69C | 0.622
U53A A69U | 0.891
G50C G56A G58A | 0.64
C49U A57G | 0.865
G58C C62G | 0.755
U53C A69C | 0.881
C62A C66U | 0.694
C62A C66G | 0.718
U59A A65U | 0.636
G50C G52A C61G | 0.722
C55U C61A G68A | ≤ 0.5
C60U C61G | 0.643

Variant | yeast fitness
U54G G63C | ≤ 0.5
G50C C61A | 0.544
C55G G56A | 0.628
C55U G58A U59C C62U | ≤ 0.5
C62G G67C | 0.614
C49U C62G C66U | 0.608
G56C A57U G58A | ≤ 0.5
G52A G63A | 0.546
G52A G63C | 0.652
G56C G58C | 0.563
G56C G58A | 0.607
U53A A57C | 0.623
A57C A70G | 0.664
G50A G58C | 1.01
C61U A69U A70U | 0.678
C61U G68U | 0.639
C61U G68C | 0.68
C61U G68A | 0.711
C60G G68A | 0.695
U53A U59A | 0.664
C61A A65U | 0.604
U64C A70C | 0.967
C49U U59C C61U | 0.618
C49U A65G C66G | ≤ 0.5
C49G G63C G68C | ≤ 0.5

Variant | yeast fitness
G51A A69C | 0.979
G63A A65U | 0.945
A57U A65C C66G | ≤ 0.5
C62A A65U | 0.772
A57G C66U | 0.816
C55U U64A C66A | ≤ 0.5
C55G G68C | 0.624
C60A U64A | 0.561
U54C G58A | 0.834
A65C G68C | 0.778
G56A A70U | 0.918
C61G C66G | 0.625
G51A G56A U59C | 0.565
C49U U54G C61U | ≤ 0.5
G56A A65U | 0.978
C62U G67C | 0.917
C61G G63A A70U | 0.562
A65G A69C | 0.984
A57C U64G | 0.512
G50A A57U | 0.6
G50A A57G | 0.944
G58A A70U | 0.955
C49U C55G G63A | ≤ 0.5
G50U C66U | 0.96
C55A G68C | 0.674

Variant | yeast fitness
G52C U53C | ≤ 0.5
C61A C62U A65U A69C | 0.52
C55A A65C | 0.603
G50U A69C | 0.958
C55G A57U | 0.633
G50A U59A | 0.831
C49G U54C | 1.01
C55G A57C C61A C66U | 0.544
A57C C60A | ≤ 0.5
U54C U64C | 0.758
G50A G51C A65C | ≤ 0.5
G56C A57C C61G | ≤ 0.5
C61G G63C G68A | ≤ 0.5
G50A U64C | 0.966
U59G C66A | 0.62
G63A A70U | 0.816
G63A A70C | 0.973
U54C C62U | 0.815
G56A A69C A70U | 0.825
G63C A65C C66A | ≤ 0.5
C55U C66A | 0.656
U54C G56A | 0.788
U59C G68A | 0.817
C66G G67C | 0.733
C66G G67U | 0.63

Variant | yeast fitness
G51C C61A | 0.516
C49G G52A A57C | ≤ 0.5
C49U G50C | 0.815
G50A C60A | 0.581
G58A G67C | 0.988
G51A C66G | 0.704
G50A G68A | 0.915
C55U C61U | 0.75
A57G A65G | 1.02
A57G A65G C66U | 0.65
G50C U54A | 0.524
U64A | 0.972
U64C | 0.985
U64G | 0.993
G63U A69U | 0.83
G58C A69U | 0.846
G50C G67A | 0.816
C55G U59A A70G | 0.731
G56A A69U | 1.01
G67A | 0.951
G67C | 0.986
G67U | 0.918
G52C A57C | 0.526
G56C A69U A70U | ≤ 0.5
C49U A70C | 1.02

Variant | yeast fitness
G51C G56A | 0.698
A57U U59A A65C | ≤ 0.5
G51A C60U C61U A65G A69C | 0.594
U54A C61G | 0.63
G68U A69C | 0.817
C49U U53C A69C | 0.597
G56A C60G | 0.681
G58A C62U A69C | 1.1
C62A A70C | 0.955
G50C C60G | ≤ 0.5
C55U C61G C62G | 0.629
G58C C66U | 0.982
C60A G68C | 0.734
C49U G67U | 0.885
C49U G67C | 0.851
G51A A70G | 0.85
C61G C62U | 0.613
A65U A70G | 1.05
A57U A69G | 0.665
G58C G63A | 0.873
G67A G68C | 0.819
G51C A65C C66U | ≤ 0.5
A57G C60U G68C | 0.527
U54C C66U | 0.767
G50C C62G A70U | 0.606

Variant | yeast fitness
C60U A69G | 0.572
C60U A69C | 0.713
U54G A69U | 0.648
G51A C61A C62G | ≤ 0.5
G56C A65G A70U | 0.587
A65U G67C | 0.64
C62U A65C A70C | 0.619
G50A C55U A65G | ≤ 0.5
C60A G67C | 0.654
C61A G68A | 0.716
U54G A70U | 0.678
C62U U64C | 1.02
C61U A65U | 0.724
C49U G56A G67A | 0.593
U64A A69U | 0.834
C61G A69U | 0.635
C55G A65C G67A | ≤ 0.5
C55U C62G | 0.739
G51A G56C | 0.597
G56A U59C A65C | 0.738
C62G G63A | 0.796
C60G G67A | 0.584
C49G G52A C61G | 0.534
A57G U59C A69U | 0.748
A57C U64G C66U | ≤ 0.5

Variant | yeast fitness
U59G C60G | 0.638
U59G C60U | 0.63
A57C G67C | 0.707
U53A C55U | 0.545
G58A A69U | 0.986
C55U U64C | 0.873
U54C G68A | 0.937
G50A A57C C60G C61U | ≤ 0.5
C55A G63C | 0.603
U59A C66A | 0.63
G58C C61A A65U | ≤ 0.5
G52C A70G | 0.637
G52C A70C | 0.715
C49U C60U A69C | 0.566
C66U A70U | 0.923
C55A C62G | 0.543
U53G C66U | 0.604
C62U A65U G67A | 0.532
C61G G67U | 0.61
G50C C55U A69G | 0.554
U53G A65U | 0.635
C60U C62G A70G | 0.521
